Measured values from ChEMBL document CHEMBL1154531, “Synthesis and structure-activity studies of novel homomorpholine oxazolidinone antibacterial agents” (Bioorg Med Chem Lett, 2009).
≈ marks a conversion by molar mass, not a printed value.

Legend:
Assay type in all cases: functional
[1] = test system: Streptococcus pyogenes; assay: Antibacterial activity against Streptococcus pyogenes C-203 by micro broth method
Procedure, shortened: (§1)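 Minimum inhibitory concentration determined by broth microdilution and reported in μg/mL.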

[2] = test system: Enterococcus faecalis; assay: Antibacterial activity against Enterococcus faecalis MGH-2 EF1-1 by micro broth method; procedure, shortened: as §1
[3] = test system: Staphylococcus aureus; assay: Antibacterial activity against Staphylococcus aureus UC-76 SA-1 by micro broth method; procedure, shortened: as §1
[4] = test system: Streptococcus pneumoniae; assay: Antibacterial activity against Streptococcus pneumoniae SV1 SP-3 by micro broth method; procedure, shortened: as §1
[5] = test system: Escherichia coli; assay: Antibacterial activity against Escherichia coli by transcription-translation assay
Procedure, shortened: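 Cell-free E. coli coupled in vitro transcription/translation system with a luciferase reporter as read-out.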

Compound: CNC(=O)[C@H]1CN(c2ccc(N3CCCOCC3)c(F)c2)C(=O)O1
- MIC [1]: 8 µg/mL (≈ 23.7 µM)
- MIC [2]: 16 µg/mL (≈ 47.4 µM)
- MIC [3]: 16 µg/mL (≈ 47.4 µM)
- MIC [4]: 8 µg/mL (≈ 23.7 µM)

Compound: CNC(=O)[C@H]1CN(c2cc(F)c(N3CCCOCC3)c(F)c2)C(=O)O1
- MIC [1]: 4 µg/mL (≈ 11.3 µM)
- MIC [2]: 8 µg/mL (≈ 22.5 µM)
- IC50 [5]: 6.37 µM
- MIC [3]: 4 µg/mL (≈ 11.3 µM)
- MIC [4]: 4 µg/mL (≈ 11.3 µM)

Compound: CC(=O)NC[C@H]1CN(c2cc(F)c(N3CCCOCC3)c(F)c2)C(=O)O1
- MIC [1]: 1 µg/mL (≈ 2.71 µM)
- MIC [2]: 1 µg/mL (≈ 2.71 µM)
- IC50 [5]: 1.67 µM
- MIC [3]: 2 µg/mL (≈ 5.41 µM)
- MIC [4]: 1 µg/mL (≈ 2.71 µM)

Compound: COC(=O)NC[C@H]1CN(c2cc(F)c(N3CCCOCC3)c(F)c2)C(=O)O1
- MIC [1]: 1 µg/mL (≈ 2.59 µM)
- MIC [2]: 2 µg/mL (≈ 5.19 µM)
- IC50 [5]: 1.9 µM
- MIC [3]: 2 µg/mL (≈ 5.19 µM)
- MIC [4]: 1 µg/mL (≈ 2.59 µM)

Compound: O=C1O[C@@H](Cn2ccnn2)CN1c1ccc(N2CCCOCC2)cc1
- MIC [1]: 8 µg/mL (≈ 23.3 µM)
- MIC [2]: 32 µg/mL (≈ 93.2 µM)
- MIC [3]: 16 µg/mL (≈ 46.6 µM)
- MIC [4]: 16 µg/mL (≈ 46.6 µM)

Compound: C[Si](C)(C)C#Cc1cn(C[C@H]2CN(c3cc(F)c(N4CCCOCC4)c(F)c3)C(=O)O2)nn1
- MIC [1]: 2 µg/mL (≈ 4.21 µM)
- MIC [2]: > 32 µg/mL
- MIC [3]: > 32 µg/mL
- MIC [4]: 4 µg/mL (≈ 8.41 µM)

Compound: CC(=O)NC[C@H]1CN(c2ccc(N3CCCOCC3)c(F)c2)C(=O)O1
- MIC [1]: 2 µg/mL (≈ 5.69 µM)
- MIC [2]: 2 µg/mL (≈ 5.69 µM)
- IC50 [5]: 2.3 µM
- MIC [3]: 4 µg/mL (≈ 11.4 µM)
- MIC [4]: 2 µg/mL (≈ 5.69 µM)

Compound: O=C1O[C@@H](CO)CN1c1ccc(N2CCCOCC2)cc1
- MIC [1]: > 64 µg/mL
- MIC [2]: > 64 µg/mL
- MIC [3]: > 64 µg/mL
- MIC [4]: > 64 µg/mL

Compound: C#Cc1cn(C[C@H]2CN(c3cc(F)c(N4CCCOCC4)c(F)c3)C(=O)O2)nn1
- MIC [1]: 2 µg/mL (≈ 4.96 µM)
- MIC [2]: 2 µg/mL (≈ 4.96 µM)
- MIC [3]: 4 µg/mL (≈ 9.92 µM)
- MIC [4]: 2 µg/mL (≈ 4.96 µM)

Compound: NC(=O)[C@H]1CN(c2ccc(N3CCCOCC3)c(F)c2)C(=O)O1
- MIC [1]: 8 µg/mL (≈ 24.7 µM)
- MIC [2]: 16 µg/mL (≈ 49.5 µM)
- MIC [3]: 8 µg/mL (≈ 24.7 µM)
- MIC [4]: 16 µg/mL (≈ 49.5 µM)

Compound: O=C1O[C@@H](CO)CN1c1cc(F)c(N2CCCOCC2)c(F)c1
- MIC [1]: 2 µg/mL (≈ 6.09 µM)
- MIC [2]: 8 µg/mL (≈ 24.4 µM)
- MIC [3]: 4 µg/mL (≈ 12.2 µM)
- MIC [4]: 4 µg/mL (≈ 12.2 µM)

Compound: NC(=O)[C@H]1CN(c2cc(F)c(N3CCCOCC3)c(F)c2F)C(=O)O1
- MIC [1]: 16 µg/mL (≈ 44.5 µM)
- MIC [2]: 32 µg/mL (≈ 89.1 µM)
- IC50 [5]: 23.4 µM
- MIC [3]: 16 µg/mL (≈ 44.5 µM)
- MIC [4]: 16 µg/mL (≈ 44.5 µM)

Compound: CNC(=O)[C@H]1CN(c2ccc(N3CCCOCC3)cc2)C(=O)O1
- MIC [1]: 32 µg/mL (≈ 100 µM)
- MIC [2]: 64 µg/mL (≈ 200 µM)
- MIC [3]: 32 µg/mL (≈ 100 µM)
- MIC [4]: 32 µg/mL (≈ 100 µM)

Compound: NC(=O)[C@H]1CN(c2ccc(N3CCCOCC3)cc2)C(=O)O1
- MIC [1]: 64 µg/mL (≈ 210 µM)
- MIC [2]: 64 µg/mL (≈ 210 µM)
- MIC [3]: 32 µg/mL (≈ 105 µM)
- MIC [4]: 32 µg/mL (≈ 105 µM)

Compound: COC(=O)NC[C@H]1CN(c2ccc(N3CCCOCC3)cc2)C(=O)O1
- MIC [1]: 8 µg/mL (≈ 22.9 µM)
- MIC [2]: 16 µg/mL (≈ 45.8 µM)
- MIC [3]: 16 µg/mL (≈ 45.8 µM)
- MIC [4]: 16 µg/mL (≈ 45.8 µM)

Compound: CC(=O)NC[C@H]1CN(c2cc(F)c(N3CCCOCC3)c(F)c2F)C(=O)O1
- MIC [1]: 2 µg/mL (≈ 5.16 µM)
- MIC [2]: 2 µg/mL (≈ 5.16 µM)
- IC50 [5]: 3.93 µM
- MIC [3]: 2 µg/mL (≈ 5.16 µM)
- MIC [4]: 1 µg/mL (≈ 2.58 µM)

Compound: CC(C)(C)OC(=O)NC[C@H]1CN(c2ccc(N3CCCOCC3)c(F)c2)C(=O)O1
- MIC [1]: 32 µg/mL (≈ 78.2 µM)
- MIC [2]: 64 µg/mL (≈ 156 µM)
- MIC [3]: 32 µg/mL (≈ 78.2 µM)
- MIC [4]: 32 µg/mL (≈ 78.2 µM)

Compound: CC(C)(C)OC(=O)NC[C@H]1CN(c2cc(F)c(N3CCCOCC3)c(F)c2)C(=O)O1
- MIC [1]: 8 µg/mL (≈ 18.7 µM)
- MIC [2]: 32 µg/mL (≈ 74.9 µM)
- MIC [3]: 8 µg/mL (≈ 18.7 µM)
- MIC [4]: 16 µg/mL (≈ 37.4 µM)

Compound: Cl.NC[C@H]1CN(c2ccc(N3CCCOCC3)c(F)c2)C(=O)O1
- MIC [1]: > 64 µg/mL
- MIC [2]: > 64 µg/mL
- MIC [3]: > 64 µg/mL
- MIC [4]: > 64 µg/mL

Compound: CNC(=O)[C@H]1CN(c2cc(F)c(N3CCCOCC3)c(F)c2F)C(=O)O1
- MIC [1]: 16 µg/mL (≈ 42.9 µM)
- MIC [2]: 32 µg/mL (≈ 85.7 µM)
- IC50 [5]: 18.9 µM
- MIC [3]: 16 µg/mL (≈ 42.9 µM)
- MIC [4]: 16 µg/mL (≈ 42.9 µM)

Compound: CC(=O)NC[C@H]1CN(c2ccc(N3CCCOCC3)cc2)C(=O)O1
- MIC [1]: 8 µg/mL (≈ 24 µM)
- MIC [2]: 16 µg/mL (≈ 48 µM)
- MIC [3]: 8 µg/mL (≈ 24 µM)
- MIC [4]: 8 µg/mL (≈ 24 µM)

Compound: CC(C)(C)OC(=O)NC[C@H]1CN(c2ccc(N3CCCOCC3)cc2)C(=O)O1
- MIC [1]: 32 µg/mL (≈ 81.7 µM)
- MIC [2]: 32 µg/mL (≈ 81.7 µM)
- MIC [3]: 16 µg/mL (≈ 40.9 µM)
- MIC [4]: 16 µg/mL (≈ 40.9 µM)

Compound: CCC(=O)NC[C@H]1CN(c2cc(F)c(N3CCCOCC3)c(F)c2)C(=O)O1
- MIC [1]: 1 µg/mL (≈ 2.61 µM)
- MIC [2]: 2 µg/mL (≈ 5.22 µM)
- IC50 [5]: 2.1 µM
- MIC [3]: 2 µg/mL (≈ 5.22 µM)
- MIC [4]: 2 µg/mL (≈ 5.22 µM)

Compound: O=C1O[C@@H](Cn2ccnn2)CN1c1cc(F)c(N2CCCOCC2)c(F)c1
- MIC [1]: 1 µg/mL (≈ 2.64 µM)
- MIC [2]: 2 µg/mL (≈ 5.27 µM)
- MIC [3]: 2 µg/mL (≈ 5.27 µM)
- MIC [4]: 2 µg/mL (≈ 5.27 µM)

Compound: NC(=O)[C@H]1CN(c2cc(F)c(N3CCCOCC3)c(F)c2)C(=O)O1
- MIC [1]: 4 µg/mL (≈ 11.7 µM)
- MIC [2]: 8 µg/mL (≈ 23.4 µM)
- IC50 [5]: 5.87 µM
- MIC [3]: 4 µg/mL (≈ 11.7 µM)
- MIC [4]: 4 µg/mL (≈ 11.7 µM)

Compound: CC(=O)NC[C@H]1CN(c2ccc(N3CCOCC3)c(F)c2)C(=O)O1 [LINEZOLID]
- MIC [1]: 2 µg/mL (≈ 5.93 µM)
